Measured values from ChEMBL document CHEMBL3616444, “Design, synthesis and pharmacological evaluation of pyrimidobenzothiazole-3-carboxylate derivatives as selective L-type calcium channel blockers” (Bioorg Med Chem, 2015).

Experiments:
[1] = molecular target: Myosin light chain kinase, smooth muscle (Homo sapiens, UniProt Q15746); assay: Inhibition of MLCK (unknown origin) incubated for 15 mins using [gamma-32P]-ATP by scintillation counting method
In short: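 Active MLCK thawed on ice with kinase assay and dilution buffers and substrate; reaction with γ-32P-ATP incubated 15 min at 30 °C in a water bath, spotted on phosphocellulose P81 paper, washed three times ~10 min in 1% phosphoric acid. Radioactivity by scintillation counting, blank-corrected cpm converted to specific activity (nmol/min/mg); IC50 from log plots, at least five determinations per concentration.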

[2] = Inhibition of porcine kidney ACE assessed as reduction in hippuryl-histidyl-leucine hydrolysis to hippuric acid release incubated for 30 mins high-throughput colorimetric method; parameters: species or system Sus scrofa
In short: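 Porcine kidney ACE in 1 M sodium borate buffer pH 8.2 with 0.3 M NaCl and 5 mM HHL substrate (stock); 37 °C for 30 min, stopped with 1 M HCl. Released hippuric acid complexed with pyridine and benzene sulfonyl chloride, cooled on ice, yellow colour read at 410 nm; IC50 from log plots, at least five determinations per concentration.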

[3] = test system: Rattus norvegicus; assay: Antihypertensive activity in Norwegian albino rat model of DOCA-salt-induced hypertension assessed as inhibition of systolic blood pressure at 10 mg/kg, po after 1 hr by non-invasive tail cuff method relative to control; format: functional
In short: (§1)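 DOCA-salt hypertensive rats; systolic pressure by tail cuff after 10 mg/kg, recorded hourly from 0 to 10 h; percent inhibition computed. Data as mean ± SEM, repeated-measures ANOVA.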

[4] = test system: Rattus norvegicus; assay: Antihypertensive activity in Norwegian albino rat model of DOCA-salt-induced hypertension assessed as inhibition of systolic blood pressure at 10 mg/kg, po after 2 hrs by non-invasive tail cuff method relative to control; format: functional; in short: as §1
[5] = test system: Rattus norvegicus; assay: Antihypertensive activity in Norwegian albino rat model of DOCA-salt-induced hypertension assessed as inhibition of systolic blood pressure at 10 mg/kg, po after 3 hrs by non-invasive tail cuff method relative to control; format: functional; in short: as §1
[6] = test system: Rattus norvegicus; assay: Antihypertensive activity in Norwegian albino rat model of DOCA-salt-induced hypertension assessed as inhibition of systolic blood pressure at 10 mg/kg, po after 4 hrs by non-invasive tail cuff method relative to control; format: functional; in short: as §1
[7] = test system: Rattus norvegicus; assay: Antihypertensive activity in Norwegian albino rat model of DOCA-salt-induced hypertension assessed as inhibition of systolic blood pressure at 10 mg/kg, po after 5 hrs by non-invasive tail cuff method relative to control; format: functional; in short: as §1
[8] = test system: Rattus norvegicus; assay: Antihypertensive activity in Norwegian albino rat model of DOCA-salt-induced hypertension assessed as inhibition of systolic blood pressure at 10 mg/kg, po after 6 hrs by non-invasive tail cuff method relative to control; format: functional; in short: as §1
[9] = test system: Rattus norvegicus; assay: Antihypertensive activity in Norwegian albino rat model of DOCA-salt-induced hypertension assessed as inhibition of systolic blood pressure at 10 mg/kg, po after 7 hrs by non-invasive tail cuff method relative to control; format: functional; in short: as §1
[10] = test system: Rattus norvegicus; assay: Antihypertensive activity in Norwegian albino rat model of DOCA-salt-induced hypertension assessed as inhibition of systolic blood pressure at 10 mg/kg, po after 8 hrs by non-invasive tail cuff method relative to control; format: functional; in short: as §1
[11] = test system: Rattus norvegicus; assay: Antihypertensive activity in Norwegian albino rat model of DOCA-salt-induced hypertension assessed as inhibition of systolic blood pressure at 10 mg/kg, po after 9 hrs by non-invasive tail cuff method relative to control; format: functional; in short: as §1
[12] = test system: Rattus norvegicus; assay: Antihypertensive activity in Norwegian albino rat model of DOCA-salt-induced hypertension assessed as inhibition of systolic blood pressure at 10 mg/kg, po after 10 hrs by non-invasive tail cuff method relative to control; format: functional; in short: as §1
[13] = test system: Rattus norvegicus; assay: Antihypertensive activity in Norwegian albino rat assessed as inhibition of systolic blood pressure at 10 mg/kg, po after 0.15 hrs by invasive carotid artery cannulation method relative to control; format: functional
[14] = test system: Rattus norvegicus; assay: Antihypertensive activity in Norwegian albino rat assessed as inhibition of systolic blood pressure at 10 mg/kg, po after 0.3 hrs by invasive carotid artery cannulation method relative to control; format: functional
[15] = test system: Rattus norvegicus; assay: Antihypertensive activity in Norwegian albino rat assessed as inhibition of systolic blood pressure at 10 mg/kg, po after 1 hr by invasive carotid artery cannulation method relative to control; format: functional
[16] = test system: Rattus norvegicus; assay: Antihypertensive activity in Norwegian albino rat assessed as inhibition of systolic blood pressure at 10 mg/kg, po after 2 hrs by invasive carotid artery cannulation method relative to control; format: functional
[17] = test system: Rattus norvegicus; assay: Antihypertensive activity in Norwegian albino rat assessed as inhibition of systolic blood pressure at 10 mg/kg, po after 3 hrs by invasive carotid artery cannulation method relative to control; format: functional
[18] = test system: Rattus norvegicus; assay: Antihypertensive activity in Norwegian albino rat assessed as inhibition of systolic blood pressure at 10 mg/kg, po after 4 hrs by invasive carotid artery cannulation method relative to control; format: functional
[19] = test system: Rattus norvegicus; assay: Gastrointestinal toxicity in Norwegian rat assessed as ulcerative index at 50 mg/kg, po after 17 hrs; format: organism-based; settings: in vivo
[20] = physchem; settings: buffer, pH 7.4
[21] = Cmax in Sprague-Dawley rat at 10 mg/kg, iv by HPLC method; format: ADME, organism-based; parameters: dose 10 mg/kg, route intravenous; settings: in vivo
[22] = Cmax in Sprague-Dawley rat at 20 mg/kg, po by HPLC method; format: ADME, organism-based; parameters: dose 20 mg/kg, route oral; settings: in vivo
[23] = Tmax in Sprague-Dawley rat at 20 mg/kg, po by HPLC method; format: ADME, organism-based; settings: in vivo
[24] = Elimination half life in Sprague-Dawley rat at 10 mg/kg, iv by HPLC method; format: ADME, organism-based; settings: in vivo, read-out: beta t1/2 (converted)
[25] = Elimination half life in Sprague-Dawley rat at 20 mg/kg, po by HPLC method; format: ADME, organism-based; settings: in vivo, read-out: beta t1/2 (converted)
[26] = AUC (0 to infinity) in Sprague-Dawley rat at 10 mg/kg, iv by HPLC method; format: ADME, organism-based; parameters: dose 10 mg/kg, route intravenous, time infinity; settings: in vivo
[27] = AUC (0 to infinity) in Sprague-Dawley rat at 20 mg/kg, po by HPLC method; format: ADME, organism-based; parameters: dose 20 mg/kg, route oral, time infinity; settings: in vivo
[28] = Oral bioavailability in Sprague-Dawley rat at 20 mg/kg by HPLC method; format: ADME, organism-based; settings: in vivo
[29] = Retardation factor of the compound by HPTLC method; format: physicochemical
In short: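 Pre-coated silica gel 60 F254 plates (200 µm layer); 5 µl sample applied as 5 mm bands; toluene/acetonitrile (9:1) mobile phase, ascending development to 90 mm in a chamber pre-saturated 15 min.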

[30] = Retention time of the compound by HPLC method; format: physicochemical
In short: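 HPLC run with 20 µl injection, 1.0 ml/min flow, 25 °C, detection at 343 nm or 258 nm depending on compound.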

[31] = test system: Rattus norvegicus; assay: Antihypertensive activity in Norwegian albino rat assessed as inhibition of diastolic blood pressure at 10 mg/kg, po after 1 hr by invasive carotid artery cannulation method relative to control
[32] = test system: Rattus norvegicus; assay: Antihypertensive activity in Norwegian albino rat assessed as inhibition of diastolic blood pressure at 10 mg/kg, po after 2 hrs by invasive carotid artery cannulation method relative to control
[33] = test system: Rattus norvegicus; assay: Antihypertensive activity in Norwegian albino rat assessed as inhibition of diastolic blood pressure at 10 mg/kg, po after 3 hrs by invasive carotid artery cannulation method relative to control
[34] = test system: Rattus norvegicus; assay: Antihypertensive activity in Norwegian albino rat assessed as inhibition of diastolic blood pressure at 10 mg/kg, po after 4 hrs by invasive carotid artery cannulation method relative to control
[35] = test system: Rattus norvegicus; assay: Antihypertensive activity in Norwegian albino rat assessed as inhibition of diastolic blood pressure at 10 mg/kg, po after 0.3 hrs by invasive carotid artery cannulation method relative to control
[36] = test system: Rattus norvegicus; assay: Antihypertensive activity in Norwegian albino rat assessed as inhibition of diastolic blood pressure at 10 mg/kg, po after 0.15 hrs by invasive carotid artery cannulation method relative to control

Sequence of Myosin light chain kinase, smooth muscle (Q15746 whole entry): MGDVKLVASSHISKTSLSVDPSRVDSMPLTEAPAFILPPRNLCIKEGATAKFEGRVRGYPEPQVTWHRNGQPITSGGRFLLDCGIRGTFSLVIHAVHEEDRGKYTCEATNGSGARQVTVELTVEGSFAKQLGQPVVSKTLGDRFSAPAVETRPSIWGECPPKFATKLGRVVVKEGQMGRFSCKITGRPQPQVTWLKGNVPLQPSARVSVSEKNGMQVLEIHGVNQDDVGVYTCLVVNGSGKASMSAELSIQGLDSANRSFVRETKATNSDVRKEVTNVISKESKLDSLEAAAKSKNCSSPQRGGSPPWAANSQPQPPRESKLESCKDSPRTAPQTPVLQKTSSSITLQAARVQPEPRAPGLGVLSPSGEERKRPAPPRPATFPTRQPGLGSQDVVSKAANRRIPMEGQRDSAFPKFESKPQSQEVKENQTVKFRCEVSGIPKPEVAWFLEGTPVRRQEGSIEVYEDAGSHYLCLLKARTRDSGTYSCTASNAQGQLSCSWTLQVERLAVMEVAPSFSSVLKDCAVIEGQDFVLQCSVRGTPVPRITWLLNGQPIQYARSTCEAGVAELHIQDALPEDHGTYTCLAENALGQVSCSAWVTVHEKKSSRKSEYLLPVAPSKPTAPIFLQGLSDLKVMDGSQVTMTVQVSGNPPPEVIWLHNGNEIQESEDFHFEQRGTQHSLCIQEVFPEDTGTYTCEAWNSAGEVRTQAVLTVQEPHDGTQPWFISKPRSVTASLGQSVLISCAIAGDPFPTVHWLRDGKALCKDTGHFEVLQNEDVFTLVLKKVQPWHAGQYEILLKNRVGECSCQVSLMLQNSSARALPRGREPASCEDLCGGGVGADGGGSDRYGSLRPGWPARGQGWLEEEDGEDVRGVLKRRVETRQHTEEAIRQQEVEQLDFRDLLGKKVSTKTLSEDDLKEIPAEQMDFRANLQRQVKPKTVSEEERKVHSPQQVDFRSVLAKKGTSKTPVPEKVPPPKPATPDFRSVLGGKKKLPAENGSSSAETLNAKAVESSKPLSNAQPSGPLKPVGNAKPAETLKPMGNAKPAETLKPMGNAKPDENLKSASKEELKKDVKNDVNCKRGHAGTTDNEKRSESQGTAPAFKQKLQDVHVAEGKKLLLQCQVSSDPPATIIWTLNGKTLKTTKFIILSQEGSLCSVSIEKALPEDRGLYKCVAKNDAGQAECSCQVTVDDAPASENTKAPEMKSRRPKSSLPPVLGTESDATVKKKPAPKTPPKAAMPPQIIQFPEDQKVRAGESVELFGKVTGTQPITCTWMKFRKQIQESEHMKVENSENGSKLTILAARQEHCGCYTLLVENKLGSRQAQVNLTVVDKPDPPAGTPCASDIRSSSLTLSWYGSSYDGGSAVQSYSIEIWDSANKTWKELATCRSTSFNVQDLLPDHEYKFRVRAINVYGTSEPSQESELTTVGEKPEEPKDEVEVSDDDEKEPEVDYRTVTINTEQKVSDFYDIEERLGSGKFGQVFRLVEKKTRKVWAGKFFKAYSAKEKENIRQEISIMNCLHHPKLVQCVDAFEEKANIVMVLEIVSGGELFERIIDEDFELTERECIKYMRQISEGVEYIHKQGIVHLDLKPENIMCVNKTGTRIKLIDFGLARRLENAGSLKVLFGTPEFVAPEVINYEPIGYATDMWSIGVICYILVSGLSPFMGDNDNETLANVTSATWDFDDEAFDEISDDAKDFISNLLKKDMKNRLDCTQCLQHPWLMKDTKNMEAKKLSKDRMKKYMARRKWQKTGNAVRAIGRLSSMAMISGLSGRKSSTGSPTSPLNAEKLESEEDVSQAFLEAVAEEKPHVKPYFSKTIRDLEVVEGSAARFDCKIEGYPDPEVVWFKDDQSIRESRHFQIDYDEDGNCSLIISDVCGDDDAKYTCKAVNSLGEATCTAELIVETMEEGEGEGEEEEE

IC50 ([1]; read-out: IC50) | IC50 ([1]; read-out: pIC50 (converted)) | IC50 [2] | Compound | inhibition in vivo at 10 mg/kg [3] | inhibition in vivo at 10 mg/kg [4] | inhibition in vivo at 10 mg/kg [5] | inhibition in vivo at 10 mg/kg [6] | inhibition in vivo at 10 mg/kg [7] | inhibition in vivo at 10 mg/kg [8] | inhibition in vivo at 10 mg/kg [9] | inhibition in vivo at 10 mg/kg [10] | inhibition in vivo at 10 mg/kg [11] | inhibition in vivo at 10 mg/kg [12] | inhibition in vivo at 10 mg/kg [13] | inhibition in vivo at 10 mg/kg [14] | inhibition in vivo at 10 mg/kg [15] | inhibition in vivo at 10 mg/kg [16] | inhibition in vivo at 10 mg/kg [17] | inhibition in vivo at 10 mg/kg [18] | UI [19] | also measured
2.14 µM | 46700 µM | > 100 µM | COC(=O)C1=C(C)N=C2Sc3ccccc3N2C1c1ccc(OC)cc1 (stereo not drawn) | 1.33% | 1.78% | 13.3% | 20% | 24.4% | 25.3% | 31.1% | 35.6% | 40% | 48.9% | 4.42% | 7.08% | 15.9% | 27% | 31% | 42.5% | 0.54 | logD [20]: 4.64
2.04 µM | 49000 µM | > 100 µM | COC(=O)C1=C(C)N=C2Sc3ccccc3N2C1c1ccc([N+](=O)[O-])cc1 (stereo not drawn) | 0% | 4.87% | 13.7% | 24.8% | 27% | 38% | 40.3% | 42.5% | 46.9% | 46.9% | 2.21% | 4.42% | 15.9% | 24.8% | 31% | 48.7% | 0.2 | logD [20]: 4.49
3.67 µM | 27200 µM | > 100 µM | COC(=O)C1=C(C)N=C2Sc3ccccc3N2C1c1ccc(O)c(OC)c1 (stereo not drawn) | 0.9% | 5.41% | 13.1% | 19.8% | 27.5% | 32.4% | 36.5% | 37.8% | 40.1% | 41% | 4.42% | 7.08% | 15.9% | 27% | 31% | 42.5% | 0.2 | logD [20]: 3.89
2.1 µM | 47600 µM | > 100 µM | CCOC(=O)C1=C(C)N=C2Sc3ccccc3N2C1c1cccc([N+](=O)[O-])c1 (stereo not drawn) | 4.89% | 10.2% | 14.2% | 19.1% | 23.1% | 27.6% | 37.8% | 41.8% | 47.1% | 51.1% | 4% | 20% | 21.8% | 28.9% | 42.2% | 52.4% | 0.2 | Cmax [21]: 1630 ng/mL; Cmax [22]: 400 ng/mL; Tmax [23]: 0.5 h; half-life [24]: 2.5 h; half-life [25]: 5.4 h; AUC(0-inf) [26]: 1480 ng·h/mL; AUC(0-inf) [27]: 840 ng·h/mL; bioavailability [28]: 56.8%; Rf [29]: 4.2; Retention_time [30]: 3.045 min; logD [20]: 4.57

Compound | IC50 ([1]; read-out: IC50) | IC50 ([1]; read-out: pIC50 (converted)) | IC50 [2] | inhibition in vivo at 10 mg/kg [3] | inhibition in vivo at 10 mg/kg [4] | inhibition in vivo at 10 mg/kg [5] | inhibition in vivo at 10 mg/kg [6] | inhibition in vivo at 10 mg/kg [7] | inhibition in vivo at 10 mg/kg [8] | inhibition in vivo at 10 mg/kg [9] | inhibition in vivo at 10 mg/kg [10] | inhibition in vivo at 10 mg/kg [11] | inhibition in vivo at 10 mg/kg [12] | inhibition in vivo at 10 mg/kg [13] | inhibition in vivo at 10 mg/kg [14] | inhibition in vivo at 10 mg/kg [15] | inhibition in vivo at 10 mg/kg [16] | inhibition in vivo at 10 mg/kg [17] | inhibition in vivo at 10 mg/kg [18] | UI [19] | also measured
COC(=O)C1=C(C)NC(C)=C(C(=O)OC)C1c1ccccc1[N+](=O)[O-] [NIFEDIPINE] | 2.02 µM |  | 2.34 µM | 4.89% | 10.7% | 14.2% | 19.1% | 23.1% | 32.9% | 41.8% | 47.6% | 52% | 54.2% |  |  |  |  |  |  | 0.54 | inhibition in vivo at 10 mg/kg [31]: 16%; inhibition in vivo at 10 mg/kg [32]: 26.7%; inhibition in vivo at 10 mg/kg [33]: 37.3%; inhibition in vivo at 10 mg/kg [34]: 53.8%; inhibition in vivo at 10 mg/kg [35]: 13.8%; inhibition in vivo at 10 mg/kg [36]: 6.22%
